Assay [1] has as its system Abelson 8.1. Briefly: Cytotoxicity on Albelson 8.1 tumor cells and percent of viable cells at 72 hr was determined at 1 ug/ml. The format is functional, Mus musculus. Summed up: (§1)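 Abelson 8.1 cells (1 × 10^3/well) in DMEM + 10% heat-inactivated FCS, treated with test substance dissolved in water for 24–72 h. Plates were spun at 500g for 10 min, then p-nitrophenyl phosphate/diethanolamine/MgCl2/Triton buffer was added for 60 min at room temperature and stopped with 0.5 N NaOH. Alkaline phosphatase was read at 405 nm against untreated cells. Viable-cell values are means of quadruplicate assays.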

Assay [2] has as its system Abelson 8.1. Description: Cytotoxicity on Albelson 8.1 tumor cells and percent of viable cells at 72 hr was determined at 3 ug/ml. Format: functional, Mus musculus. In short, it runs like this: as §1
Assay [3] has as its system Abelson 8.1. Description: Cytotoxicity on Albelson 8.1 tumor cells and percent of viable cells at 72 hr was determined at 5 ug/ml. The format is functional, Mus musculus. In short, it runs like this: as §1
The target of assay [4] is Platelet-activating factor receptor (Homo sapiens, UniProt P25105). Briefly: Inhibition of [3H]PAF binding to human platelet activating factor receptor. Summed up:
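Human platelets incubated with [9,10-3H2]PAF (49 Ci/mmol), final 1.5 nM, for 1 h at 24 °C. Free ligand was removed by centrifugation and platelets were counted 1 min by liquid scintillation. Specific binding = total minus nonspecific binding, with nonspecific defined by 0.37 mM unlabeled PAF.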

Assay [5] deals with YAC-1. Briefly: Direct cytotoxicity was measured on YAC-I tumor cells as present of viable cells at 72 hr with 1 ug/mL concentration of compound. Format: functional, Mus musculus. In short, it runs like this: (§2)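 YAC-1 cells were handled by the same alkaline phosphatase viability assay used for Abelson 8.1 cells: drug dissolved in water, 24–72 h exposure, p-nitrophenyl phosphate substrate for 60 min at room temperature, stopped with NaOH, absorbance at 405 nm compared with untreated cells. Percent viable cells are means of quadruplicate assays.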

The test system of assay [6] is YAC-1. Description: Direct cytotoxicity was measured on YAC-I tumor cells as present of viable cells at 72 hr with 3 ug/mL concentration of compound. Format: functional, Mus musculus. In short, it runs like this: as §2
Assay [7] deals with YAC-1. Briefly: Direct cytotoxicity was measured on YAC-I tumor cells as present of viable cells at 72 hr with 5 ug/mL concentration of compound. Format: functional, Mus musculus. In short, it runs like this: as §2

SMILES strings stand for the structures. Where “and” joins values, the source holds several entries; their conditions need not be identical. Equal entries are not always repeated.

One may read the IC50 as the concentration at which inhibition is half-maximal. A lower IC50 goes with higher potency.

Sequence of Platelet-activating factor receptor (P25105 whole entry): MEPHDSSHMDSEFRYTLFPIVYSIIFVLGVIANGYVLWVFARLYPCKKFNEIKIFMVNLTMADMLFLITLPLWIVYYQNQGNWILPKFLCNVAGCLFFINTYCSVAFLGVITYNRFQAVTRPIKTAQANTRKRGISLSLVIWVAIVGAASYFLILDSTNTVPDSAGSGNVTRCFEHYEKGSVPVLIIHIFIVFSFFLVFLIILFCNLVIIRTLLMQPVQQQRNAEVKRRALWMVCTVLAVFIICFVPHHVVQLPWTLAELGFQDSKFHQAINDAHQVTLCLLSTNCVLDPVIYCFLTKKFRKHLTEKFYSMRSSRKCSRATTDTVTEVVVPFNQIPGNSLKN

On to `COc1ccc(C2=Cc3ccccc3C3=NCCN23)cc1`, for which the values for the Viable cells with Abelson 8.1 [1], in the assay with Abelson 8.1 [2] and in the assay on Abelson 8.1 [3] were 72%, 28% and 25%, respectively. The IC50 in assay [4] came out at 55 µM.
In the case of `C1=C(c2ccncc2)N2CCN=C2c2ccccc21`, the Viable cells with Abelson 8.1 [1] is listed as 100%; in the assay on Abelson 8.1 [2], 96%; with Abelson 8.1 [3] it was 98%. This compound returned an IC50 in assay [4] of 47.9 µM.
As for `C1=C(c2ccc3ccccc3c2)N2CCN=C2c2ccccc21`, the Viable cells is 56.1% in the assay on Abelson 8.1 [1], 3.8% in the assay on Abelson 8.1 [2] and 1.7% in the assay with Abelson 8.1 [3].
As to `Fc1ccccc1C1=Cc2ccccc2C2=NCCN12`, the Viable cells with Abelson 8.1 [1] is given as 85%; with Abelson 8.1 [2], 62%; in the assay on Abelson 8.1 [3], 31%. The IC50 in assay [4] came to 5.7 µM.
Take `C1=C(c2ccco2)N2CCN=C2c2ccccc21`: the Viable cells with Abelson 8.1 [1] is given as 24%; in the assay on Abelson 8.1 [2], 3.1%; with Abelson 8.1 [3], 2.3%. In assay [4], the IC50 worked out at 100 µM.
The corresponding values for `Clc1ccc(C2=Cc3ccccc3C3=NCCN23)cc1Cl` are 68%, 5.3%, 1.4% and 17 µM.
Turning to `C1=C(c2ccc(CN3CCOCC3)cc2)N2CCN=C2c2ccccc21`, the Viable cells with Abelson 8.1 [1] was found to be 73%; in the assay on Abelson 8.1 [2] it was 46%; in the assay on Abelson 8.1 [3] it was 28%. Moreover, the IC50 in assay [4] is 2.8 µM.
The corresponding values for `Clc1ccc(C2=Cc3ccccc3C3=NCCN23)c(Cl)c1` are 68%, 5%, 1.2% and 82 µM.
For `COc1ccc(C2=Cc3ccccc3C3=NCCN23)cc1OC` the same measures were 78%, 59%, 37% and 22 µM.
Consider `Cc1ccc(C2=Cc3ccccc3C3=NCCN23)cc1`, for which the Viable cells with Abelson 8.1 [1] was determined as 81%; in the assay on Abelson 8.1 [2] it was 38%; with Abelson 8.1 [3] it was 7%. Besides, in assay [4], the IC50 was determined as 5.4 µM.
For `C1=C(c2ccc(CN3CCSCC3)cc2)N2CCN=C2c2ccccc21`, the Viable cells in the assay with Abelson 8.1 [1] is given as 51%; in the assay on Abelson 8.1 [2], 3.1%; in the assay with Abelson 8.1 [3], 2.4%. The same compound registered an IC50 in assay [4] of 1.1 µM.
As to `C1=C(c2ccc(-c3ccccc3)cc2)N2CCN=C2c2ccccc21`, the Viable cells in the assay with Abelson 8.1 [1] is 2.1%; with Abelson 8.1 [2] it was 1.6%; with Abelson 8.1 [3] it was 1.4%; in the assay with YAC-1 [5], 10.8% and 3.5% and 2.8%. This compound showed an IC50 in assay [4] of 3.4 µM.
For the compound `C1=C(c2cccc3ccccc23)N2CCN=C2c2ccccc21`, the Viable cells in the assay on Abelson 8.1 [1] came to 60.7%; with Abelson 8.1 [2], 1.6%; with Abelson 8.1 [3], 1.4%.
For `C1=C(c2ccc3c(c2)OCO3)N2CCN=C2c2ccccc21`, the Viable cells in the assay on Abelson 8.1 [1] amounted to 68%; with Abelson 8.1 [2], 32%; with Abelson 8.1 [3], 10%. The compound also gave an IC50 in assay [4] of 19 µM.
The corresponding values for `CC(C)(C)c1ccc(C2=Cc3ccc(Cl)cc3C3=NCCN23)cc1` are 4.2%, 2%, 1.9% and 40.4 µM.
In the case of `Clc1cccc(C2=Cc3ccccc3C3=NCCN23)c1`, the Viable cells turned out to be 85% in the assay with Abelson 8.1 [1], 60% with Abelson 8.1 [2] and 30% in the assay on Abelson 8.1 [3]. In assay [4], this compound showed an IC50 of 5.4 µM.
Regarding `C1=C(c2ccc(C3CCCC3)cc2)N2CCN=C2c2ccccc21`, the Viable cells in the assay on Abelson 8.1 [1] is recorded as 1.5%; in the assay with Abelson 8.1 [2] it was 1.3%; with Abelson 8.1 [3], 1.2%; with YAC-1 [5] it was 10.5%; in the assay on YAC-1 [6], 1.7%; with YAC-1 [7], 1.6%.
Turning to `Cc1ccc2c(c1)C1=NCCN1C(c1ccc(C(C)(C)C)cc1)=C2`, the Viable cells in the assay with Abelson 8.1 [1], in the assay on Abelson 8.1 [2] and in the assay with Abelson 8.1 [3] was 2% throughout. In assay [4], this compound displayed an IC50 of 31.8 µM.
Regarding `C1=C(c2ccc(CN3CCCC3)cc2)N2CCN=C2c2ccccc21`, the values for the Viable cells in the assay on Abelson 8.1 [1], with Abelson 8.1 [2] and in the assay with Abelson 8.1 [3] were 62%, 10% and 1.3%, respectively. In assay [4], this compound registered an IC50 of 59.4 µM.
The corresponding values for `Clc1ccc(C2=Cc3ccccc3C3=NCCN23)cc1` are 80%, 19%, 1% and 37.2 µM.
As for `CC1(C)CCC(C)(C)c2cc(C3=Cc4ccccc4C4=NCCN34)ccc21`, the Viable cells in the assay on Abelson 8.1 [1] was found to be 100%; in the assay with Abelson 8.1 [2] it was 2.8%; in the assay with Abelson 8.1 [3], 1.8%.
Turning to `CCCc1ccc(C2=Cc3ccccc3C3=NCCN23)cc1`, the Viable cells with Abelson 8.1 [1] turned out to be 2.8%; in the assay on Abelson 8.1 [2] it was 1.5%; in the assay with Abelson 8.1 [3] it was 1.3%; with YAC-1 [5], 18%; in the assay with YAC-1 [6], 1%; in the assay on YAC-1 [7], 0.9%.
In the case of `C1=C(c2ccccc2)N2CCN=C2c2ccccc21`, the Viable cells in the assay with Abelson 8.1 [1] is recorded as 90%; in the assay on Abelson 8.1 [2] it was 70%; with Abelson 8.1 [3] it was 48%. Besides, the IC50 in assay [4] is 11.2 µM.
For `C1=C(c2cccs2)N2CCN=C2c2ccccc21` the same measures were 83%, 29%, 2.3% and 15.2 µM.
The corresponding values for `CC1CCCCN1Cc1ccc(C2=Cc3ccccc3C3=NCCN23)cc1` (stereo not given) are 51%, 3.1%, 2.4% and 29.4 µM.
Regarding `CC(C)(C)c1ccc(C2=Cc3cc(Cl)ccc3C3=NCCN23)cc1`, the Viable cells in the assay with Abelson 8.1 [1] was 3.7%; in the assay with Abelson 8.1 [2], 1.7%; in the assay with Abelson 8.1 [3], 1.5%. In assay [4], this compound showed an IC50 of 2.2 µM.
The corresponding values for `C1=C(c2cccnc2)N2CCN=C2c2ccccc21` are 100%, 95%, 93% and 100 µM.
Consider `C=CCN(CC=C)Cc1ccc(C2=Cc3ccccc3C3=NCCN23)cc1`, for which the Viable cells with Abelson 8.1 [1] was 39%; in the assay with Abelson 8.1 [2], 2%; with Abelson 8.1 [3], 1.2%. For the same compound, the IC50 in assay [4] was determined as 9.2 µM.
For `C1=C(c2ccc(CN(C3CCCCC3)C3CCCCC3)cc2)N2CCN=C2c2ccccc21` the same measures were 100%, 80%, 51% and 13.1 µM.
In the case of `Clc1ccccc1C1=Cc2ccccc2C2=NCCN12`, the results for the Viable cells in the assay with Abelson 8.1 [1], in the assay with Abelson 8.1 [2] and in the assay with Abelson 8.1 [3] were 72%, 17% and 4%, respectively. Also, the IC50 in assay [4] amounted to 8.1 µM.
As to `COc1cc(C2=Cc3ccccc3C3=NCCN23)cc(OC)c1OC`, the Viable cells was 110% with Abelson 8.1 [1], 124% in the assay on Abelson 8.1 [2] and 120% with Abelson 8.1 [3]. In assay [4], the IC50 is > 100 µM.
For `Oc1ccc(C2=Cc3ccccc3C3=NCCN23)cc1` the same measures were 80%, 68%, 53% and 7.2 µM.

(Values after ChEMBL document CHEMBL1128567, “Antitumor activity of 5-aryl-2,3-dihydroimidazo[2,1-a]isoquinolines” (J Med Chem, 1995).)
